A selection: hits, their analogues and other compounds. The true share with any hit is near 3%.
TMEM16A act – TMEM16A chloride channel activators or potentiators, primary screen, cell-based, HTS. 0.3% of 340,000 active. B-score at 10 µM. HEK293 TMEM16A/YFP-H148Q/I152L, iodide quench fluorescence; stronger effect = lower value. Anoctamin-1 (Mus musculus), Q8BHY3;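 active = fluorescence-ratio B-score plate-corrected deviation score at least 3 library SD below zero, with starting fluorescence score within 5 deviations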;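 note: channel opened by trigger with iodide after compound preincubation; score built on the fluorescence ratio of max minus min over baseline; more negative score means more quench and so TMEM16A activation or potentiation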
DNA FID counter – compounds displacing fluorescent DNA intercalator, primary screen, artefact control for HCV NS3 helicase inhibitor project, biochemical, FID fluorescence | DNA fluorescent intercalator displacement | 0.17% of 290,000 active | AID 1845, 2009 | inhibition, % at 7.9 µM; in the data active = inhibition above about 37%;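 note: 0% = vehicle and 100% = reference compound; higher means more ethidium bromide displaced from hairpin DNA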
Kir21 block – inhibitors of mouse Kir2.1 inward-rectifier potassium channel. Inward rectifier potassium channel 2 (Mus musculus), P35561. HEK293-Kir2.1, FluxOR thallium flux fluorescence; stronger effect = lower value. B-score at 10 µM. 0.85% of 310,000 active. AID 1672, 2009;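 active = fluorescence ratio B-score at or below minus 3 SD of library scores, with starting-brightness B-score within 2 SD, cut at about -4.2 in these data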;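 note: channel flux triggered by added potassium and thallium sulfate stimulus; B-score of peak minus minimum fluorescence over baseline after thallium stimulus; more negative B-score means stronger Kir2.1 block with less thallium influx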
SR-BI DiI inh – inhibitors of SR-BI mediated HDL lipid uptake, primary screen, ldlA[mSR-BI] cells, fluorescence, single point; ldlA[mSR-BI] CHO cells, DiI-HDL uptake fluorescence, 3 h; inhibition, % at 12.5 µM; 0.96% of 320,000 active;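 active = mean replicate inhibition of at least 70% and a set share of replicates each scoring 70 or more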;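 note: 0% = median of neutral control wells and 100% = median of positive control wells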
Target sequence (Q61009 whole entry, looked up): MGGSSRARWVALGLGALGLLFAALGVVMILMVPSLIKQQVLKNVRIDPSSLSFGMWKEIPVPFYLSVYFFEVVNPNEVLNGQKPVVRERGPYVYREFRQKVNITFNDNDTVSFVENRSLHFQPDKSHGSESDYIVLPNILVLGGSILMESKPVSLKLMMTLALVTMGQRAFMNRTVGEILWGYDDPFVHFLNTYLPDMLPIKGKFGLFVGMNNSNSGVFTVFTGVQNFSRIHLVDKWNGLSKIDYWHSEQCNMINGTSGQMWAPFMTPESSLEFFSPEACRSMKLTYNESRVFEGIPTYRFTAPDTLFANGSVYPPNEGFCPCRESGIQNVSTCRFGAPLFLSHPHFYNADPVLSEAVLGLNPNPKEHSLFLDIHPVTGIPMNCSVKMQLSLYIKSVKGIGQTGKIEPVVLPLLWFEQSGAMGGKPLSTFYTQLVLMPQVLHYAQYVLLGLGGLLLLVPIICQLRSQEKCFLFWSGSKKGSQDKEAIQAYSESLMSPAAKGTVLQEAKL
ANO1 block – TMEM16A chloride channel inhibitors, primary screen, cell-based, HTS. Anoctamin-1 (Mus musculus), Q8BHY3. HEK293 TMEM16A/YFP iodide influx fluorescence, ionomycin. normalized B-score (activity score, 25-100; higher = stronger inhibition) at 10 µM. 1.2% of 310,000 active. AID 588511, 2011;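 active = ratio plate-corrected score three or more library SD toward inhibition, starting fluorescence score within five deviations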;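 note: score derived from kinetic fluorescence span divided by baseline fluorescence per well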
SR-BI uptake up – activators of SR-BI mediated DiI-HDL uptake, primary screen, ldlA[mSR-BI] CHO cells, DiI fluorescence. 3 h; 100 = double the neutral-control signal. activation, % at 12.5 µM. 0.096% of 320,000 active. AID 504775, 2011;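 active = mean replicate activation of at least 60% and every replicate at or above 60%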;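 note: 0% = median plate neutral-control signal and 100% = twice that signal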
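material = CHO ldlA[mSR-BI] cells | medium = Ham's F12 with 0.5% BSA, HEPES 25 mM, pH 7.4 | reagent = fluorescent DiI-HDL, 10 µg/mL final | compound dosing = single-point compound dose | incubation = 3 h, 37 °C | measured by = bottom-read fluorescence, 550/595 nm | measure = HDL uptake via cellular fluorescence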
TMEM16A reconf – TMEM16A chloride channel inhibitors, confirmation, cell-based, re-confirmation; HEK293 TMEM16A/YFP-H148Q, iodide quench fluorescence; ionomycin added to raise cell calcium; 39% of 2,300 active; shares compounds with ANO1 block; inhibition, % at 10 µM;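 active = mean duplicate percent inhibition, scaled so buffer wells are 0 and the reference blocker 100, over three buffer SD above buffer mean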
HEK293 Ca mobil – calcium mobilization in TMEM16A/YFP HEK293 cells, confirmation, counter-screen for TMEM16A inhibitor project; calcium response (% of ionomycin), % at 10 µM; shares compounds with ANO1 block; 2% of 2,300 active; Fluo4 calcium mobilization;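 active = duplicate-averaged calcium signal over 20% of the ionomycin maximum, relative to buffer baseline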;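 note: each well's signal is peak minus trough fluorescence divided by its pre-addition baseline; 0% = buffer wells and 100% = ionomycin wells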
YFP-HEK293 quench – iodide YFP quench changes in parental YFP-HEK293, counter-screen for TMEM16A inhibitor project, cell-based; shares compounds with ANO1 block; ionomycin; YFP ratio F(max-min)/F0 at 10 µM; 2,300 tested, under 10 active; AID 652233, 2013;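 active = yellow fluorescent protein signal ratio exceeding the buffer control mean by over 5 SD of those controls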;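 note: ratio is mean of duplicate wells from kinetic YFP trace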
ClC-1 rat inh – ClC-1 chloride channel inhibition, selectivity assay for TMEM16A inhibitor project, cell-based, voltage-dependent ClC-1; shares compounds with ANO1 block; CHO ClC-1-YFP, iodide influx fluorescence quench; iodide control reads 0, buffer control 100; ratio percent, % at 10 µM; 2,300 tested, under 10 active; AID 652236, 2013;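 active = duplicate-mean ratio percent above the mean of iodide-only control wells, which defines zero, plus 5 of their SD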;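 note: higher percent means stronger block of ClC-1 iodide influx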
* = called active by the depositor; i = inactive; / = not tested or not shown.

SMILES	TMEM16A act	DNA FID counter	Kir21 block	SR-BI DiI inh	ANO1 block	SR-BI uptake up	TMEM16A reconf	HEK293 Ca mobil	YFP-HEK293 quench	ClC-1 rat inh
CCCCOC(=O)Nc1nnc(COc2ccccc2)s1	i	-12	0.42	-23	25*	23	i	i	-0.82	-16
CCOc1ncccc1C(=O)Nc1cc(S(=O)(=O)N2CCCCC2)ccc1C	i	/	/	-10	/	10	/	/	/	/
CC1=NN(C(=O)c2ccc(Br)cc2)C(O)(C(F)(F)OC(F)(F)F)C1 (stereo unspecified)	i	-5	-1.7	78*	100*	-78	29%*	i	-0.97	-21
COC(=O)C1CCC(=O)N1C(c1ccc(OC)cc1)c1cc(OC)c(OC)c(OC)c1 (stereo unspecified)	i	/	/	16	/	-16	/	/	/	/
Cc1cc(O)c(C)c(O)c1/C=N/NC(=O)c1cccnc1	i	-7	0.21	4	i	-4	/	/	/	/
COc1ccccc1N(C(=O)c1snc(C(N)=O)c1N)C(C(=O)NC1CCCCC1)c1cccc(OC)c1OC (stereo unspecified)	i	-45	-1	-17	i	17	/	/	/	/
CCOC(=O)c1c(C)[nH]c(C)c1C(=O)CSc1nc2ccccc2n1CCOC	i	-24	1.8	4	i	-4	/	/	/	/
Cc1cccc(C(=O)OCC(=O)c2ccc3c(c2)NC(=O)CO3)c1	i	/	/	0	/	0	/	/	/	/
COc1ccc(NC(=S)NC(NC(=O)c2cccc(Cl)c2)C(Cl)(Cl)Cl)c([N+](=O)[O-])c1 (stereo unspecified)	i	18	0.8	18	25*	-18	i	i	-1.2	-12
CCc1ccccc1OCC(=O)Nc1ccc(N2CCCC2)cc1C	i	/	/	69	/	-69	/	/	/	/
O=C(Nc1ccccc1)N1CCN(Cc2ccc3c(c2)OCO3)CC1	i	-2	-1.1	/	100*	/	i	i	-1.2	2
CC1CCCCN1C(=O)CN1CCC(c2nc3ccc(Cl)cc3[nH]2)CC1 (stereo unspecified)	i	5	-0.46	-17	i	17	/	/	/	/
O=C(CN1C(=O)COc2ccccc21)c1ccc(Cl)cc1	i	-7	-0.69	12	i	-12	i	i	-1.2	4
CCN(CC)S(=O)(=O)c1cccc(NC(=O)CC2CCCC2)c1	i	-21	1.5	/	i	/	/	/	/	/
CC(NC(=O)C1CCC1)c1ccc2c(c1)OCO2 (stereo unspecified)	i	6	-0.11	-14	25*	14	i	i	-0.89	-5
COc1ccc(C(=O)C2CCN(S(=O)(=O)c3ccc4c(c3)OCCO4)CC2)cc1	i	-17	0.02	-31	100*	31	22%*	i	-0.68	-6
Cc1nc(C)c(-c2csc(Nc3ccccn3)n2)s1	i	-31	-0.89	23	25*	-23	28%*	i	-1.1	-6
O=c1cc(-c2ccccc2)nc2c(-c3ccccc3)c(C(F)(F)F)[nH]n12	i	-14	-0.04	/	100*	/	58%*	i	-0.97	-10
Cc1ccc(NC(=S)NC(=O)Cc2ccccc2)c(O)c1	i	-18	0.03	4	i	-4	/	/	/	/
CCN(CC)S(=O)(=O)c1cccc(C(=O)Nc2nc3cc4c(cc3s2)OCCO4)c1	i	-2	-1.3	56	100*	-56	20%*	i	-0.5	-5
COc1ccc(OC)c(NS(=O)(=O)c2ccc(-c3coc(C)n3)cc2)c1	i	-20	-2.7	-7	i	7	/	/	/	/
O=C(NCCc1ccccc1)C(c1cccs1)N(C(=O)c1csnn1)C1CC1 (stereo unspecified)	i	-15	-1.9	-13	25*	13	i	i	-1	-11
CCOC(=O)N1CCC(NC(=S)Nc2ccc3nc(N4CCN(CC)CC4)cc(C)c3c2)CC1	i	16	-2.4	/	i	/	/	/	/	/
CC(=O)Nc1ccc(S(=O)(=O)CCC#N)cc1	i	0	0	-31	i	31	i	i	-1.1	-18
N#Cc1c(C(F)(F)F)cc(-c2cccc(Cl)c2)[nH]c1=O	i	-22	-0.2	i	25*	/	28%*	i	-1.1	-8
SMILES	TMEM16A act	DNA FID counter	Kir21 block	SR-BI DiI inh	ANO1 block	SR-BI uptake up	TMEM16A reconf	HEK293 Ca mobil	YFP-HEK293 quench	ClC-1 rat inh
COCC(=O)Nc1ccc(C)c(Cl)c1	i	0	0.73	-2	100*	2	i	i	-1	-4
CCC(C)C(NC(=O)C1CCC(C)CC1)C(=O)Nc1cc(OC)ccc1OC (stereo unspecified)	i	-32	3.4	56	25*	-56	i	i	-1.1	-6
COc1ccc(N2CCN(C(=O)c3ccc(C)c(NC(=O)C4=C(C)OCCS4)c3)CC2)cc1	i	-54	-1.2	16	i	-16	/	/	/	/
Cc1ccc(OCCSc2ncnc3nc[nH]c23)cc1	i	-6	0.01	-5	25*	5	i	i	-1.1	-12
COc1cccc(CN(C)C(=O)c2cc(COc3ccc4ncccc4c3)on2)c1	i	-26	-1.9	-5	25*	5	38%*	i	-0.98	-34
CC(C)c1cc(C(=O)N2CCCC(CCC(=O)NCc3ccccc3F)C2)n(C)n1 (stereo unspecified)	i	-25	-0.56	2	100*	-2	i	i	-1.1	-16
